Like-named read-outs stand apart in the source and are kept apart here. Where no end group is shown, it is not given here.
Tests used:
[1] = molecular target: human muscle-type nAChR, adult form (α1β1ϵδ) (Homo sapiens, UniProt P02708+P11230+Q04844+Q07001); assay type: cell-based; conditions: human muscle-type nAChR in oocytes; washing for 2 min
Outline: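 Human α1, β1, δ and ε (adult) or γ (fetal) subunit cDNAs were injected into the oocyte nucleus, and two-electrode voltage clamp was run 2–3 days later. Cells received 5 s pulses of 5 μM ACh every 2 min. After stabilization, the test compound was applied at varied concentrations for at least 1 min, the ACh response was retested, and recovery was followed over several minutes.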

GABAA receptor α2β3γ2 = GABAA receptor α2β3γ2 (Rattus norvegicus, UniProt P18508+P23576+P63079); test: Two-electrode voltage clamp on recombinant GABAA receptors in Xenopus oocytes; assay type: cell-based; conditions: up to 10 μM
GABAA receptor α1β3γ2 = GABAA receptor α1β3γ2 (Rattus norvegicus, UniProt P18508+P62813+P63079); test: as above; assay type: cell-based; conditions: up to 100 μM
T. californica nAChR [2] = molecular target: T1, T. californica nAChR (Tetronarce californica, UniProt P02710+P02712+P02714+P02718); assay type: binding, Torpedo californica; conditions: Torpedo nAChR, from two-site IC50 values
5-HT3A receptor = molecular target: T2, 5-HT3A receptor (Homo sapiens, UniProt P46098); test: Current recording on 5-HT3 receptors in Xenopus oocytes; assay type: cell-based; conditions: concentrations up to 10 μM
T2 sequence (P46098 24-478): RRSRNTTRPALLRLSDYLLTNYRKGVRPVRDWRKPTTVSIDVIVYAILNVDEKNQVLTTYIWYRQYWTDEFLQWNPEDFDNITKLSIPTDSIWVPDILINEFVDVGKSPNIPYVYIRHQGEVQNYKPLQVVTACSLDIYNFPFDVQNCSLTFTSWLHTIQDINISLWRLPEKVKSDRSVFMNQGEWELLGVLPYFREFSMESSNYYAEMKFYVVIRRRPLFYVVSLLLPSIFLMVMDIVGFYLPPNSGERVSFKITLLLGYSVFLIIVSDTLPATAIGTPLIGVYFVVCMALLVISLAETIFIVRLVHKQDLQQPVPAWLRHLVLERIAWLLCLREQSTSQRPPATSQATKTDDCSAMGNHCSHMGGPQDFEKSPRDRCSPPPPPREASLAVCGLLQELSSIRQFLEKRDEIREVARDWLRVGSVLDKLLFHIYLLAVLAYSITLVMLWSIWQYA
Outline: (§1)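 Human 5-HT3A (with 5-HT3B for the heteromer) subunit cRNA was transcribed in vitro from cDNA and injected into Xenopus oocytes. Currents were recorded 1–4 days after injection.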

[3] = tested on: adult male mice of BALB/c line; test: Lethal effect of azemiopsin on mice; assay type: in vivo, mouse; conditions: intraperitoneal injection, solution in water, doses 2–10 mg/kg
Outline: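 Adult male BALB/c mice (18–22 g) were kept on a 12/12-h light/dark cycle with food and water ad libitum. The test compound, dissolved in water, was given intraperitoneally at 2, 2.7, 4, 8 and 10 mg/kg body weight.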

5-HT3AB receptor = molecular target: T3, 5-HT3AB receptor (Homo sapiens, UniProt O95264+P46098); test: Current recording on 5-HT3 receptors in Xenopus oocytes; assay type: cell-based; conditions: concentrations up to 10 μM
T3 sequence (P46098 24-478): T2 sequence (P46098 24-478)
T3 sequence (O95264 22-441): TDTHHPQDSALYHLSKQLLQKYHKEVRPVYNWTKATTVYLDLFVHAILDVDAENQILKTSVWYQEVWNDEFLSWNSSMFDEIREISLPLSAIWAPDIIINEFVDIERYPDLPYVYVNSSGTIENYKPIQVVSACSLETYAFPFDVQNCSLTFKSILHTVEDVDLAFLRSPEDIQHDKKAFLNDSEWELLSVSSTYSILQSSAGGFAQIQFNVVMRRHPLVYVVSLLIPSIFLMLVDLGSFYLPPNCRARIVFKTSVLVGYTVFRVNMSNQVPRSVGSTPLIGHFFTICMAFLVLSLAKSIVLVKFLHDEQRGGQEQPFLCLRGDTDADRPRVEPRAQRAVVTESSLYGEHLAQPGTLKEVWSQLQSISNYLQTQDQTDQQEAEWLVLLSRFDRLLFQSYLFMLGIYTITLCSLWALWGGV
Outline: as §1

T. californica nAChR [4] = molecular target: T1, T. californica nAChR; conditions: read-out: IC50, inhibition of α-bungarotoxin binding; cited from earlier work
Human α7 nAChR [5] = molecular target: T4, Human α7 nAChR (Homo sapiens, UniProt P36544); conditions: read-out: IC50, inhibition of α-bungarotoxin binding; cited from earlier work
Human α7 nAChR [6] = molecular target: T4, Human α7 nAChR; conditions: read-out: IC50, inhibition of α-bungarotoxin binding
A. californica AChBP = molecular target: T5, A. californica AChBP (Aplysia californica, UniProt Q8WSF8); conditions: read-out: IC50, inhibition of α-bungarotoxin binding
T5 sequence (Q8WSF8 18-236 limits assumed): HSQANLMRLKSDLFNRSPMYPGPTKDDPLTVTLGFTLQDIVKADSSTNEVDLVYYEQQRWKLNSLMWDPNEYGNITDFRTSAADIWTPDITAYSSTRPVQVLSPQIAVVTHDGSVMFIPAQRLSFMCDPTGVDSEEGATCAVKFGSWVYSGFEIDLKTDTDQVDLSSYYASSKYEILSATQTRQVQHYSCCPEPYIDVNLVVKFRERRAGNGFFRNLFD

L. stagnalis AChBP = L. stagnalis AChBP (Lymnaea stagnalis, UniProt P58154); conditions: read-out: IC50, inhibition of α-bungarotoxin binding
L. stagnalis AChBP, sequence (P58154 20-229): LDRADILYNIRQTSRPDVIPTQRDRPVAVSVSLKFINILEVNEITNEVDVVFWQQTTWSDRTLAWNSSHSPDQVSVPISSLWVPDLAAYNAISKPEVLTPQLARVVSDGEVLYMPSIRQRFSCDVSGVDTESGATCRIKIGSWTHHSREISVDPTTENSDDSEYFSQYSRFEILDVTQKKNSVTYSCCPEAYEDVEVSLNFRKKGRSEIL

T1 sequence (P02710 25-461): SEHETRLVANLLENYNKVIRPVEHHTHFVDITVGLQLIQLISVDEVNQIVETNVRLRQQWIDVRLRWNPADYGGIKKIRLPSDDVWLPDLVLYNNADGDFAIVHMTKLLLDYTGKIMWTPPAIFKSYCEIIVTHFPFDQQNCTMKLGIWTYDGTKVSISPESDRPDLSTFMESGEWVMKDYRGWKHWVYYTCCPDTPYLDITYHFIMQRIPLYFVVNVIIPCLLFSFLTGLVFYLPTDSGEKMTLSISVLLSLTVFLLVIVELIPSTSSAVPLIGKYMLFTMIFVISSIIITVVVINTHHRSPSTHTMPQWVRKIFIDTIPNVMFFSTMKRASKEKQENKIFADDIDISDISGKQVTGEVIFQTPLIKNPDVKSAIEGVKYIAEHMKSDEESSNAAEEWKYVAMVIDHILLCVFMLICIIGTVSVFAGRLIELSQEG
T1 sequence (P02712 25-493 partner): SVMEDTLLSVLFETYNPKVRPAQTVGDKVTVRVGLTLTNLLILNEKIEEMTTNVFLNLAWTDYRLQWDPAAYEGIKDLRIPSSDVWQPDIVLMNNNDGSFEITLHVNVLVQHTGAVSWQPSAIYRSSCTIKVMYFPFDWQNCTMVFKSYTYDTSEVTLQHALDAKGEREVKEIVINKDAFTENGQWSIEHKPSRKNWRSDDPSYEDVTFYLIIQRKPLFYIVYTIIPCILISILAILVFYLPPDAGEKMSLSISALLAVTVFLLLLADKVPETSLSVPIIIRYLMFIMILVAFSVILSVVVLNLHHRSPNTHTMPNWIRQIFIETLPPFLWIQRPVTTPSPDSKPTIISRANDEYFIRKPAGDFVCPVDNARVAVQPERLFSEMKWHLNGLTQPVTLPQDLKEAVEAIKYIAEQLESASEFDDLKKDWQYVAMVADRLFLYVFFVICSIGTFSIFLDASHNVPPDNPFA
T1 sequence (P02714 18-506): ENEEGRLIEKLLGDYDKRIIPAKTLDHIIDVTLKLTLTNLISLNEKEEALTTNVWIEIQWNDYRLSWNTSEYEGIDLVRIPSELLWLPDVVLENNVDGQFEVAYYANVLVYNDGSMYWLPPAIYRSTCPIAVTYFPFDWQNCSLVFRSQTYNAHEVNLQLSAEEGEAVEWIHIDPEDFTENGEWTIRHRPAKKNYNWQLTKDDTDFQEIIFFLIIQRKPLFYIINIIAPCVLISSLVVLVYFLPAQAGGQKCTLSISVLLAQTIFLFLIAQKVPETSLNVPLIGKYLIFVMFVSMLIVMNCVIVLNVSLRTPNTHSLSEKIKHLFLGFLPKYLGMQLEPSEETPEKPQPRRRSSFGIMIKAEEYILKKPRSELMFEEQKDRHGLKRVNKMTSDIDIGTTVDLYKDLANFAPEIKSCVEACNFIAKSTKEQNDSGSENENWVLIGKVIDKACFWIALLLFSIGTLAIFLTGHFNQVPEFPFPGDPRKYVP
T1 sequence (P02718 22-522): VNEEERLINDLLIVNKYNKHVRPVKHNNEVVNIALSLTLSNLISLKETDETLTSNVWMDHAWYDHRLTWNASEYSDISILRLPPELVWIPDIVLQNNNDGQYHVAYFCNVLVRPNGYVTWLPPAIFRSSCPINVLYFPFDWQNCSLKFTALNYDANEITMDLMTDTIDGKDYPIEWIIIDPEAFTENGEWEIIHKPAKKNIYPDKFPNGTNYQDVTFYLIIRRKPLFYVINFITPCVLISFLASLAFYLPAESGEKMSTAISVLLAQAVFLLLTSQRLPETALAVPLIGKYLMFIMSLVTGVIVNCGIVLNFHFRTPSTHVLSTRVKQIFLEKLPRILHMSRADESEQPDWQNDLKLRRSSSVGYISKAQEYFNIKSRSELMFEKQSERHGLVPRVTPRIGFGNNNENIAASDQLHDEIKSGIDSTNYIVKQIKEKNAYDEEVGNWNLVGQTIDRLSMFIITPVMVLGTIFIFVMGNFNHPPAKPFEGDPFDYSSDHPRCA
T4 sequence (P36544 23-502): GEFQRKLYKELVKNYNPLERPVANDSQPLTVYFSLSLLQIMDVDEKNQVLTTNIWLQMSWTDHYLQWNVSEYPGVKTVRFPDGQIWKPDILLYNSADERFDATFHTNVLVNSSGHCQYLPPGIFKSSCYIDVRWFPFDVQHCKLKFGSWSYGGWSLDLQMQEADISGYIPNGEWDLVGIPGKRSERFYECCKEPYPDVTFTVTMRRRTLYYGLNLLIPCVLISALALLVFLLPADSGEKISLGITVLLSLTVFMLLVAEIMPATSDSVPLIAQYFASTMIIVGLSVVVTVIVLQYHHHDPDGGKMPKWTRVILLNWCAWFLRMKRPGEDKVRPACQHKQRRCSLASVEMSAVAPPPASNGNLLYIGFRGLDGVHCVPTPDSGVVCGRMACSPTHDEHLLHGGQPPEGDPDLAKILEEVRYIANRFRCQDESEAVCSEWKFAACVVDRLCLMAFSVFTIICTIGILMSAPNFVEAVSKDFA
GABAA receptor α1β3γ2, sequence (P62813 28-455): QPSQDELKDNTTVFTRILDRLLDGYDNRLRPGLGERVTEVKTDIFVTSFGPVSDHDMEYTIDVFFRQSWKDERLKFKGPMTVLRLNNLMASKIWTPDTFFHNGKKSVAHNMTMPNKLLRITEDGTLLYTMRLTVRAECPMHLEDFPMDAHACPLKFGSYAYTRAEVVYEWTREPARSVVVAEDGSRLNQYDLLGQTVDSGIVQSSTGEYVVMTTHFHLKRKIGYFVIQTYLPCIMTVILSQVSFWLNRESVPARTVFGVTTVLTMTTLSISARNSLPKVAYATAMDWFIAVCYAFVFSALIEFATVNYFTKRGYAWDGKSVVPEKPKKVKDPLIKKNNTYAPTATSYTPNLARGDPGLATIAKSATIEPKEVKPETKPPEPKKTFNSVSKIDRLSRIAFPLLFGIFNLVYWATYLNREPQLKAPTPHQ
GABAA receptor α1β3γ2, sequence (P63079 26-473): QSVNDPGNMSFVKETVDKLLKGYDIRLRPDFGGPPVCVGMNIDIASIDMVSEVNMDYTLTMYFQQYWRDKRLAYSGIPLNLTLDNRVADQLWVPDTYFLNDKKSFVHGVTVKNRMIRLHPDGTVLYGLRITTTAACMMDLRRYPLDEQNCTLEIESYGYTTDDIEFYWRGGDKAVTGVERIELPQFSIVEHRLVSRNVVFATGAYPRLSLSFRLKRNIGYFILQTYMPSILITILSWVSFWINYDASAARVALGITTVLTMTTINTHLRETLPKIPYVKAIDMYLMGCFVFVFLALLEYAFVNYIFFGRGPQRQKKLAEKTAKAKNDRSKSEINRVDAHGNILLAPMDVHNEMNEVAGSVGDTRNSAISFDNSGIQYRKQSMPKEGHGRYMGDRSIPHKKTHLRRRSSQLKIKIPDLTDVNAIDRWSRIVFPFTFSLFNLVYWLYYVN
GABAA receptor α1β3γ2, sequence (P18508 39-466): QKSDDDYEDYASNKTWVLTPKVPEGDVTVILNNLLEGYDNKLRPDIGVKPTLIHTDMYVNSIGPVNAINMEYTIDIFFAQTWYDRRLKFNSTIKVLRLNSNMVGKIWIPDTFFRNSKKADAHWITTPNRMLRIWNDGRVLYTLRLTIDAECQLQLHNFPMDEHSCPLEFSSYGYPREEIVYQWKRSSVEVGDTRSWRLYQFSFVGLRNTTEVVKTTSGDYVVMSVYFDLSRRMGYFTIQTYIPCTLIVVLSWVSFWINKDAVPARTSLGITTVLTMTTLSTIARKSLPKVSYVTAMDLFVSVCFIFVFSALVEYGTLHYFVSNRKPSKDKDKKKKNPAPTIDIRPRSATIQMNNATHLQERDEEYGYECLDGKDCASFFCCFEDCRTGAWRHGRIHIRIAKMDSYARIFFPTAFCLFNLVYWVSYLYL
GABAA receptor α2β3γ2, sequence (P23576 29-451): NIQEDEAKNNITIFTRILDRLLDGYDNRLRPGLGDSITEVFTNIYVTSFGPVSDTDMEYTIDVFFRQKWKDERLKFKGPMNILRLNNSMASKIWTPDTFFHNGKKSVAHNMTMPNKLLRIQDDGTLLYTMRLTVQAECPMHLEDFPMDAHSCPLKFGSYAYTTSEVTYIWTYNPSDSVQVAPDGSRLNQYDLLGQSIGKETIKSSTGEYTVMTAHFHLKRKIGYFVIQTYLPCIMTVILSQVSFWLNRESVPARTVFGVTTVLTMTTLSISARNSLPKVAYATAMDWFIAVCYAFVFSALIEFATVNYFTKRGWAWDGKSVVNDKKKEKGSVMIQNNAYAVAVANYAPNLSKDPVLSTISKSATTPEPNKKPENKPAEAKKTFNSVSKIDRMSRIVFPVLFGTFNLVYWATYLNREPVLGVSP
GABAA receptor α2β3γ2, sequence (P63079 26-473): as the sequence (P63079 26-473) above
GABAA receptor α2β3γ2, sequence (P18508 39-466): as the sequence (P18508 39-466) above

Substance: DNWWPKPPHQGPRPPRPRPKP [Azemiopsin]
- recovery of the ACh response after washing out the toxin [1]: complete recovery
- effect on GABAA receptor currents (GABAA receptor α2β3γ2): no significant effects
- effect on GABAA receptor currents (GABAA receptor α1β3γ2): no significant effects
- difference in the affinity between the two binding sites (α1/γ and α1/δ) (T. californica nAChR [2]): 27 fold
- effect at 5-HT3A receptors (5-HT3A receptor): no effects
- LD50 [3]: 2.6 ± 0.3 mg/kg
- effect at 5-HT3AB receptors (5-HT3AB receptor): no effects

Substance: Neurotoxin II Naja oxiana
- IC50 (T. californica nAChR [4]): 3 nM
- IC50 (Human α7 nAChR [5]): > 4000 nM

Substance: α-Cobratoxin
- IC50 (Human α7 nAChR [6]): 105 ± 10 nM
- IC50 (A. californica AChBP): 58 ± 2 nM
- IC50 (L. stagnalis AChBP): 2 ± 0.2 nM
